These results are taken from ChEMBL document CHEMBL4219255, “Targeting Transient Receptor Potential Vanilloid 1 (TRPV1) Channel Softly: The Discovery of Passerini Adducts as a Topical Treatment for Inflammatory Skin Disorders” (J Med Chem, 2018).

The subject of data set [1] is Mus musculus. In words: Analgesic activity in CFA-induced thermal hyperalgesia C57BL/6 mouse model assessed as reduction in latency time required to elicit paw withdrawal in response to radiant heat applied to the plantar surface of a hind paw at 10 to 100 ug administered as intraplantar injection treated at 24 hrs post CFA injection measured at 60 mins post dose. The class given is functional, organism-based.

In data set [2] the target is T1, Liver carboxylesterase 1 (CE1) (Homo sapiens, UniProt P23141).
T1 sequence (P23141 whole entry): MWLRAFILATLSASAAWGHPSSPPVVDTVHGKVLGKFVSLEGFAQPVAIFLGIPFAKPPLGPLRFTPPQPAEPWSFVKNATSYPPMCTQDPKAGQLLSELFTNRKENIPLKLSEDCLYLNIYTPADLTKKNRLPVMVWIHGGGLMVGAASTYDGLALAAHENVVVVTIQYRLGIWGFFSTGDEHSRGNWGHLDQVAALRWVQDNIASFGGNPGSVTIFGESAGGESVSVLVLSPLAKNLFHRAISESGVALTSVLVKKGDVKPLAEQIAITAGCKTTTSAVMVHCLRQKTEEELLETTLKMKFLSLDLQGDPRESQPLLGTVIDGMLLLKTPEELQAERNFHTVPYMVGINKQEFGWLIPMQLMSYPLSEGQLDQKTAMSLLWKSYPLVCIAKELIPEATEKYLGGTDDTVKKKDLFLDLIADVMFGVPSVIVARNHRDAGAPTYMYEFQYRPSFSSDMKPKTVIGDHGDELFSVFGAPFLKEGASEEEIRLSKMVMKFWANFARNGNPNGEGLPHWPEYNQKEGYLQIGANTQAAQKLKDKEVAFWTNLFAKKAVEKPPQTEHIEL
In words: Drug metabolism assessed as recombinant human CE1-mediated compound hydrolysis by measuring compound half life at 50 uM up to 30 mins by LC-UV analysis. In kind it is ADME. In short, it runs like this: (§1)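 Recombinant human carboxylesterase isoforms 1 and 2 were each incubated with the test ester. Hydrolysis was followed by HPLC-UV, tracking the disappearance of the substrate over incubation time relative to the initial amount. Chromatograms were also checked for peaks of the expected hydrolysis metabolites.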

The subject of data set [3] is Mus musculus. Briefly: Analgesic activity in CFA-induced thermal hyperalgesia C57BL/6 mouse model assessed as reduction in CFA-induced ipsilateral paw withdrawal latency at 3 mg/kg, iv treated at 24 hrs post CFA injection measured at 60 to 90 mins post dose. In kind it is functional, organism-based.
The nature of data set [4]: Drug metabolism in human liver microsomes assessed as glucuronide metabolite formation at 50 uM in presence of UDPGA after 60 mins by LC-ESI-MS analysis. The class given is ADME, microsome. The following applies: 1 h.
The next data set deals with T2, Liver carboxylesterase 1 (Homo sapiens, UniProt P23141).
T2 sequence (P23141 whole entry): T1 sequence (P23141 whole entry)
Briefly: Drug metabolism assessed as recombinant human CE1-mediated compound hydrolysis by measuring rate constant at 50 uM up to 30 mins by LC-UV analysis. As to conditions: 0.5 h. The class given is ADME. The gist of the method: as §1

The target in data set [5] is Transient receptor potential cation channel subfamily V member 1 (Homo sapiens, UniProt Q8NER1). Briefly: Antagonist activity at TRPV1 (unknown origin) expressed in human SH-SY5Y cells assessed as inhibition of capsaicin-induced calcium influx at 1 uM after 25 mins by Fluo-4 NW dye-based fluorescence assay relative to capsaicin. In kind it is cell-based.
For the next data set, the target named is T3, Cocaine esterase (Homo sapiens, UniProt O00748).
T3 sequence (O00748 whole entry): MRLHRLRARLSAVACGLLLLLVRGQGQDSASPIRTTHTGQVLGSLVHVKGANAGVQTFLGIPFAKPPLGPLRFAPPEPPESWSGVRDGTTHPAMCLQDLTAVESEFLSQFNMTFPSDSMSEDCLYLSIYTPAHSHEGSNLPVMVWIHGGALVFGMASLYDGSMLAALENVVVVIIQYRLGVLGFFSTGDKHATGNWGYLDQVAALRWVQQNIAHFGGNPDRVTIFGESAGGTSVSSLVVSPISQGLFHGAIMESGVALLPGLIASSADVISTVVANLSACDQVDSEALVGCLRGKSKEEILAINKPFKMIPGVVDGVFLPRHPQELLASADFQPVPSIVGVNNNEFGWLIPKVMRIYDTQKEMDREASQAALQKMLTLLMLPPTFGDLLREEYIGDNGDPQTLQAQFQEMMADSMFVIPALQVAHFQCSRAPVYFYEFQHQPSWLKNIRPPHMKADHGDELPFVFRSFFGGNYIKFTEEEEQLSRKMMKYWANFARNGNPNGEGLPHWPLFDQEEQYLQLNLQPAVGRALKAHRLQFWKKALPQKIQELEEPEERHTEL
Briefly: Drug metabolism assessed as recombinant human CE2-mediated compound hydrolysis by measuring rate constant at 50 uM up to 30 mins by LC-UV analysis. As to conditions: 0.5 h. In kind it is ADME. The gist of the method: as §1

Data set [6] can be described thus: Drug metabolism in human plasma assessed as residual substrate levels at 100 uM up to 20 mins by HPLC-UV analysis. As to conditions: read-out: Stability. In kind it is ADME, cell-free.
In data set [7] the test system is Mus musculus. Briefly: Analgesic activity in CFA-induced thermal hyperalgesia C57BL/6 mouse model assessed as reduction in CFA-induced ipsilateral paw withdrawal administered intravenously treated for 24 hrs post CFA injection. In kind it is functional, organism-based.
Data set [8] deals with Transient receptor potential cation channel subfamily V member 1 (Rattus norvegicus) (UniProt O35433). Briefly: Inhibition of TRPV1 in Wistar rat neonatal dorsal root ganglia assessed as reduction in capsaicin-induced neuronal excitability by microelectrode array analysis.
Another data set deals with T4, Cocaine esterase (CE2) (Homo sapiens, UniProt O00748).
T4 sequence (O00748 whole entry): T3 sequence (O00748 whole entry)
Briefly: Drug metabolism assessed as recombinant human CE2-mediated compound hydrolysis by measuring compound half life at 50 uM up to 30 mins by LC-UV analysis. The class given is ADME. In short, it runs like this: as §1

Data set [9] deals with Mus musculus. Briefly: Analgesic activity in CFA-induced thermal hyperalgesia C57BL/6 mouse model assessed as reduction in latency time required to elicit paw withdrawal in response to radiant heat applied to the plantar surface of a hind paw administered as intraplantar injection treated at 24 hrs post CFA injection measured every 30 mins up to 120 mins post dose. The class given is functional, organism-based.

Data set [10] can be described thus: Drug metabolism in human liver S9 fraction assessed as residual substrate levels at 50 uM up to 60 mins by HPLC-UV analysis. The class given is ADME, subcellular. As to conditions: read-out: Stability.
The subject of data set [11] is Mus musculus. Briefly: Analgesic activity in CFA-induced thermal hyperalgesia C57BL/6 mouse model assessed as reduction in CFA-induced ipsilateral paw withdrawal latency at 10 mg/kg, iv treated at 24 hrs post CFA injection measured at 60 mins post dose. The class given is functional, organism-based.
Data set [12] concerns Mus musculus. In words: Effect on thermal nociception of the contralateral paw in CFA-induced thermal hyperalgesia C57BL/6 mouse model at 1 to 10 mg/kg, iv treated at 24 hrs post CFA injection. The class given is ADME, organism-based. As to conditions: in vivo.
Data set [13] can be described thus: Drug metabolism in human liver cytosol assessed as glucuronide metabolite formation at 50 uM in presence of UDPGA after 60 mins by LC-ESI-MS analysis. The class given is ADME, subcellular. The following applies: 1 h.
Data set [14] has as its system Mus musculus. Briefly: Analgesic activity in CFA-induced thermal hyperalgesia C57BL/6 mouse model assessed as reduction in latency time required to elicit paw withdrawal in response to radiant heat applied to the plantar surface of a hind paw at 10 to 100 ug administered as intraplantar injection treated at 24 hrs post CFA injection measured at 90 mins post dose. The class given is functional, organism-based.

Data set [15] deals with Mus musculus. In words: Effect on thermal nociception of the contralateral paw in CFA-induced thermal hyperalgesia C57BL/6 mouse model at 10 to 100 ug administered as intraplantar injection treated at 24 hrs post CFA injection measure up to 120 mins. In kind it is ADME, organism-based. The following applies: in vivo, other.

Activity calls are given as the source filed them. The calls are words filed in the database; no cut-off is given here.

Sequence of Transient receptor potential cation channel subfamily V member 1 (Rattus norvegicus) (O35433 whole entry): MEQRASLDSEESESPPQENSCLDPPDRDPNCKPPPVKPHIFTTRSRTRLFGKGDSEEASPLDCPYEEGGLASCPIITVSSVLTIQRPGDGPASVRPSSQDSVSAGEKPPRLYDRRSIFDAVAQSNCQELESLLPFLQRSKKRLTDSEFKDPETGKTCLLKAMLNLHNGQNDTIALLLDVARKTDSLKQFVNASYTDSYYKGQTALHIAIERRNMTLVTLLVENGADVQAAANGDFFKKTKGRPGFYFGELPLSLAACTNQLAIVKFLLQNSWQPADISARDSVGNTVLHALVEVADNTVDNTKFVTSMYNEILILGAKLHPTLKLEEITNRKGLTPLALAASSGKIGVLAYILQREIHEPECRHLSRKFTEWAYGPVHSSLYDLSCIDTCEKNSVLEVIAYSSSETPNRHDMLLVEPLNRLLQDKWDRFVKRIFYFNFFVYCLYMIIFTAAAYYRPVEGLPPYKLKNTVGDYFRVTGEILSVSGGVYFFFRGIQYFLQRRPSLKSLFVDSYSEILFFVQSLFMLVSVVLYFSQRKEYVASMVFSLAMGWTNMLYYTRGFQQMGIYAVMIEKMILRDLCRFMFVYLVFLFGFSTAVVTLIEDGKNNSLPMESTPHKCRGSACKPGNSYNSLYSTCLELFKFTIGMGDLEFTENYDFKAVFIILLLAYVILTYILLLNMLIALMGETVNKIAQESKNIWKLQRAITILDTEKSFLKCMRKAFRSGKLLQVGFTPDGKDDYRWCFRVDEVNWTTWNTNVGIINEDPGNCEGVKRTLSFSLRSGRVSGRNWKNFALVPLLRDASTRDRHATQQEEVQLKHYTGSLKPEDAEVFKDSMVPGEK
Sequence of Transient receptor potential cation channel subfamily V member 1 (Q8NER1 whole entry): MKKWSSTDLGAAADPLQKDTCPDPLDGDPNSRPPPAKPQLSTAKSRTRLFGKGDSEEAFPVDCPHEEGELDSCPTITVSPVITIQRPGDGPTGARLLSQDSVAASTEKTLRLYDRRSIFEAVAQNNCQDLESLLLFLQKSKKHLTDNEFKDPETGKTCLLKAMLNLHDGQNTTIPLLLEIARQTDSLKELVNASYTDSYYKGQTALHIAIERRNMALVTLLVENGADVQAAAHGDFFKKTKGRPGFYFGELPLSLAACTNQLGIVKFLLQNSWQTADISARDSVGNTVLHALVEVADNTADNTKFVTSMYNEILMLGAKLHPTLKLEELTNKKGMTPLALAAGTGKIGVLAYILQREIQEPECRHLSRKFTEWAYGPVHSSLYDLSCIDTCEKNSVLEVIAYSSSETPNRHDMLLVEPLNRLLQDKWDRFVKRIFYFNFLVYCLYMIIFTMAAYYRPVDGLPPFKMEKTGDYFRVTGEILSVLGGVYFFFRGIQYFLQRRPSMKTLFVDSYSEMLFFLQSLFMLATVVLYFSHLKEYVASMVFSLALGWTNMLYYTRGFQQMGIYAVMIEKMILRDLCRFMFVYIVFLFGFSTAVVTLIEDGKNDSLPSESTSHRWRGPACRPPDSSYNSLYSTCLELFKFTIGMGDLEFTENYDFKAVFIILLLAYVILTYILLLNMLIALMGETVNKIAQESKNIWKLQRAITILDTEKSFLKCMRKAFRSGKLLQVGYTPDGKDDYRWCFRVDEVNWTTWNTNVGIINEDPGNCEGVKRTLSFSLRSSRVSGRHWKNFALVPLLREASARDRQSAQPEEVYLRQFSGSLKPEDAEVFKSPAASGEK

`CCCCCCCCCCCC(=O)OCC(=O)NCc1cc(OC)c(O)cc1I`: the outcome in the data set on Mus musculus [1], in the data set with Mus musculus [3], in the data set with Mus musculus [11] and with Mus musculus [14] was Active. Also, the half-life at 50 µM in data set [2] is 27.2 min; on Cocaine esterase (CE2), 12.5 min. The Drug metabolism entry in [4] and in [13] was “Metabolite_Notdetected” each time. The figures for the K on Liver carboxylesterase 1 and on Cocaine esterase were 0.0255 min⁻¹ and 0.0555 min⁻¹, respectively. In addition, the figures for the inhibition in [5] and in [8] were 59.8% and “Dose-dependent effect”, respectively. Besides, the remaining at 20 min, 100 µM in data set [6] stood at 82%. The Activity entry in the data set with Mus musculus [7] is “Dose-dependent effect”; with Mus musculus [9], “Dose-dependent effect”; in the data set with Mus musculus [12], “Non-Toxic”; in the data set with Mus musculus [15] it was “Non-Toxic”. In addition, the remaining at 1 h, 50 µM in data set [10] was 0%.
